Experimental data: the EternaBench riboswitch data

Tested on: MS2 coat protein
Assay: apparent Kd, MS2 coat protein; higher = weaker binding; RNA-MaP array; FMN 200 µM where present
Summary of the method: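 Designs were transcribed by stalled E. coli RNA polymerase on Illumina sequencing-chip clusters. They were titrated with SNAP-549-labelled MS2 coat protein from 0.7 or 1.5 nM, doubling to 3 µM, without and then with constant ligand. Buffer: 100 mM Tris-HCl pH 7.5, 80 mM KCl, 4 mM MgCl2, BSA, DTT, yeast tRNA, Tween-20. Green signal was normalised to red-channel RNA signal and control-cluster median Fmax. Apparent Kd is the median of filtered per-cluster binding-curve fits.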

[1] = designed as: OFF switch for flavin mononucleotide, no ligand
[2] = ligand present: flavin mononucleotide, designed as: OFF switch for flavin mononucleotide
[3] = designed as: ON switch for flavin mononucleotide, no ligand
[4] = ligand present: flavin mononucleotide, designed as: ON switch for flavin mononucleotide

| Sequence | apparent Kd [1] [nM] | apparent Kd [2] [nM] | apparent Kd [3] [nM] | apparent Kd [4] [nM] |
| --- | --- | --- | --- | --- |
| GUGUACGUAGGAUAUACAUGAGGAUCACCCAUGUGAAUAAGAUAGAAUAAGAUAAAGUGUAGAAGGACGAGUGU | 37.3 | 30.5 |  |  |
| GUGUACUGAGGAUAUACAUGAGGAUCACCCAUGUGAAUAAGAUAGAAUAAGAUAAAGUGUAGAAGGCAGAGUGU | 40.8 | 35.4 |  |  |
| GUGUACUGAGGAUAUGCUGGAAUCUAGCGAAGCUAGGUUCCACAUGAGGAUCACCCAUGUAGAAGGCGGUACAC | 34.2 | 13.7 |  |  |
| GUGUAGACAGGAUAUGCUUUGAGCGUAUGAGAGUAGGCUCGACAUGAGGAUCACCCAUGUAGAAGGGUCUACAC | 12.4 | 13.2 |  |  |
| GUGUAGAUAUCAGGAUAUCUAUUUCCUACAUGAGGAUCACCCAUGUAGAUGAUCACCCAUGUAAAGGAGAAGGGAUGUCUAUAC |  |  | 163 | 138 |
| GUGUAGUGAGGAUAUACAUGAGGAUCACCCAUGUGAAUAAGAUAGAAUAAGAUAAAGUGUAGAAGGUAUAGUGU | 53.2 | 35.3 |  |  |
| GUGUCUAACUAGAAGGCCGUAUGCAAAGCAUACGGAGGAUAUGGGUUCCGGAAACGGACAUGAGGAUCACCCAUGUGGCACAAA |  |  | 94.3 | 13.4 |
| GUGUGCUGAGGAUAUACAGAGGAAGAUAAGAUAAGAUAAUCACAUGAGGAUCACCCAUGUAGAAGGCAGAGUGU | 23.7 | 35.5 |  |  |
| GUGUUACAUGAGGAUCACCCAUGUGAGGAUAUCAUGCUUCGUAGUAAACUACGAAGUGUGAGAAGGCACAUGAC | 265 | 806 |  |  |
| GUUAAUUAGUGAGGAUAUACAGAGAGUGAAGCUGUAGAAGGCACAUUCCUCAAGACAUGAGGAUCACCCAUGUGAUAAUAAGAU | 37.4 | 105 |  |  |
| GUUACACAUGAGGAUCACCCAUGUAAGGAUAUGCUGCGGUCGCGCUGACGUGACUGCAGCAGAAGGUACACAUG | 105 | 133 |  |  |
| GUUAGGAAUCUAGCGAACAUGAGGAUCACCCAUGUUAGUGGGAAGGAUAUGGUACAGAAACUGUACCAGAAGGUCUUAUUGUUU |  |  | 398 | 305 |
| GUUCUGCCUCCUGCCGGAACAUGAGGAUCACCCAUGUUGCCUGAGGAUAUCCUAUGGCUCCCACAGGAGAAGGCAGGCAACAUA | 86.2 | 371 |  |  |
| GUUGCGUUUGUGAGGAUAUGCUGGUCCUUGGUUCGGCAGAAGGCACAUGAGGAUCACCCAUGUGGUGUCGUUCC | 14.2 | 22.4 |  |  |
| GUUGCUACUGAGGAUAUUAUUCUACCCGACUGAUAAGAAGGCAGUACAUGAGGAUCACCCAUGUGGGUAGCCAG | 16.7 | 22.5 |  |  |
| GUUGGGUGUCAUGUCGCACAUGAGGAUCACCCAUGUAGGAGGUAGGAUAUCCACGAGAAACGAGAGGAGAAGGGCCAUUAGCGU | 19.2 | 23 |  |  |
| GUUGUUUGAGGAUAUACAUGAGGAUCACCCAUGUGUGUCCAUACGCGUGAGUCUUCGUGUAGAAGGCGGGCGGC | 13.7 | 14.7 |  |  |
| GUUUAGUGAGGAUAUGUGGCGUCGAUCGAGCGCGGUCUGCUACAGAAGGCACAUGAGGAUCACCCAUGUUUCUC | 258 | 371 |  |  |
| GUUUCUAUAUGUUUUAUUUAACAGUCAGAAGGUGAUACUACGACAUGAGGAUCACCCAUGUAAUUCAAGGAUAUGAACUUAAUC |  |  | 1060 | 517 |
| GUUUUUGCAUGAGGAUAUGCUCGCAUUUCAAGAGCAGAAGGUAUUUCUUUUGACAUGAGGAUCACCCAUGUAUUUAUCAUUGAA |  |  | 21 | 18.9 |
| UAAAACGGAGGAUAUACUGACCCUCAAAACAGACGCGCUGGACAUGAGGAUCACCCAUGUAGAAGGCCGAAUGC | 26.3 | 61.9 |  |  |
| UAAAAGACUAGCAAAUAAGUUCCACAUGAGGAUCACCCAUGUCAGGAUAUGAGCAGCAAAGCUGCUCAGAAGGGACAGCUAGUC | 5.53 | 6.99 |  |  |
| UAAAAGACUAGCUUUGGUAAGAUCACAUGAGGAUCACCCAUGUAGGAUAUGAGCAGAAAAUCUGCUCAGAAGGACAUGCUAGUC | 16.2 | 156 |  |  |
| UAAACGUUCUAGAAGGUGCUUUUGUUAAACAAGCAAGGAUAUAGACAUGAGGAUCACCCAUGUCUUUUAGACAUCGACAUACUU | 6.9 | 8.03 |  |  |
| UAAAUCUUGUAAGGAUAUACACGAGAUUCAAGUGUAGAAGGUACUUACAUGAGGAUCACCCAUGUAUACAUGGAUAAUAUAUAU |  |  | 206 | 32.2 |
| UAAGAGUGAGGAUAUACGUCGCUGGACCGGAUGGACGCAUGACAUGAGGAUCACCCAUGUAGAAGGCACAAAAC | 20.2 | 25.5 |  |  |
| UAAUAAAGUGUGAGGAUAUGCUGGUCCAUAGAUCAGCAGAAGGCACAUGAGGAUCACCCAUGUAAUAUAUAAAU | 28.4 | 145 |  |  |
| UAAUAAUAGCAAGGAUAUGGUUAUUAUAAUAUACCAGAAGGUGCACAUGAGGAUCACCCAUGUUUUAUAAUUUGUAAUUUAAAU | 30.7 | 27.3 |  |  |

| Sequence | apparent Kd [1] [nM] | apparent Kd [2] [nM] | apparent Kd [3] [nM] | apparent Kd [4] [nM] |
| --- | --- | --- | --- | --- |
| UAAUAUUUAUGAUAUUAUUACAUUAGAAGGCUAGACAUGUGGAUACAUGAGGAUCACCCAUGUAUAGAGGAUAUAGACAUAUAG | 25.8 | 42.6 |  |  |
| UAAUCGUUGCAGAAGGUUAUUUUUUUAACAUUUCUCUUAACAUGAGGAUCACCCAUGUUUUUGAUGAAGGAUAUGCAACGGUAG | 6.67 | 5.51 |  |  |
| UAAUUGUGAGGAUAUUCGUAGUUCACGGAGACGUGAAUUACGGAGAAGGCACAUGAGGAUCACCCAUGUUCCUU | 17.8 | 84.8 |  |  |
| UAAUUUUUGACAGGAUAUCCAUGUACAUGAGGAUCACCCAUGUAAAAGGGUAGCCUCAUCGGGCAGGAGAAGGGUCGAUAGGCG | 249 | 134 |  |  |
| UACAAUCUAUCUGAGGAUAUCAUGCAUUACACAUGAGGAUCACCCAUGUGCAGGAAAACUGCAUAUGAGAAGGCAGAUAGAUUGU |  |  | 561 | 23.8 |
| UACAGACAUGAGGAUCACCCAUGUAAGGAUAUCGGUACCGAUGGCAUAAUCUGCUCGGCGAGAAGGUACAGUGU | 22.6 | 24.9 |  |  |
| UACAUGAGGAUCACCCAUGUUUUGUCGUGUAUGGUAUUUAUCUAGGAUAUCAUUUUAUUUAGGUAUGAGAAGGAGAAUAUUAAU | 35.4 | 36.2 |  |  |
| UACAUGUAAGGAUAUGUAAAAUCAAAACAAGAACGAUAAAGACAGAAGGUACAUGAGGAUCACCCAUGUGUCCC | 20.5 | 21.4 |  |  |
| UACAUUAACAUGAGGAUCACCCAUGUUGGCCAGUCUCUCACCAGAAGGCACGUAGAGUACAACAGUGAGGAUAUGGGUGACAUA |  |  | 139 | 86.1 |
| UACCAAUUUUUGGUAUUACACUAUGAGGAUAUCAUAUAUGAAUACAUGAGGAUCACCCAUGUGUGUGAGAAGGCAUAAUUUAUA |  |  | 28.1 | 10.5 |
| UACCACGACAACGCGGUAUCACAUGAGGAUCACCCAUGUUCACAGGAUAUGCGAUAGCCAACGAAGCAGAAGGGUGAUUACUUA |  |  | 70.2 | 158 |
| UACCACGUUUGAUUAGGCGUGACAUGAGGAUCACCCAUGUGUCAGGAUAUACAUGGGCGGGCCCAGUAGAAGGGACUUAAUAGC |  |  | 327 | 65.1 |
| UAGAAAGAUUAAUAUGAUUACAUGAGGAUCACCCAUGUAUAAUAGGAUAUCGACGUCAAUGACGUCGAGAAGGAUUAUACAUAA | 53.6 | 71.2 |  |  |
| UAGAAGUCAGGAUAUCCAGCUCGUCACUUGCGUGAUGAGUUGGAGAAGGGACAUGAGGAUCACCCAUGUAAAGG | 152 | 242 |  |  |
| UAGACAUGAGGAUCACCCAUGUACUGGAUUUCAACGCGAUCACAGGAUAUACGGGAUUCGUCCACGUAGAAGGGUGACAACGUC |  |  | 143 | 35.1 |
| UAGAUGGGAGGAUAUACAUAGAUACAGAUUCAUGUAGUGCUACAUGAGGAUCACCCAUGUAGAAGGCCCGUCUU | 33 | 355 |  |  |
| UAGCAGUGCGGGUAGGAUAUGUAGGGUGGUACAUGAGGAUCACCCAUGUAUCCACCCUUCGACCGGCAGAAGGGCCUGUCACUGC |  |  | 22 | 22.6 |
| UAGGUCGCAGGAUAUGCUGGGUGCAUAUCUUAGUGCAGGAGACAUGAGGAUCACCCAUGUAGAAGGGCGCGCUG | 44.9 | 124 |  |  |
| UAGUAUAAGGGCAUUAAACAUGAGGAUCACCCAUGUACGUUAGAGGAUAUGCAUUACAGUUGAAAGUAGAAGGUUAGAGAAGGG | 45.6 | 50.1 |  |  |
| UAGUAUUAGCGAGGAUAUCGUAUGUUCAAUUUUUUAUAUUGUUUACAUGAGGAUCACCCAUGUUACGAGAAGGCGCAUGGGAUU |  |  | 466 | 85.8 |
| UAUACACAUGAGGAUCACCCAUGUGAGGAUAUGCGUACGUUGUCCGUAGGCGACGUGCGCAGAAGGCGCAAGGU | 72.7 | 104 |  |  |
| UAUAUAAUAUUUCACAUGAGGAUCACCCAUGUACAUGGGAUAGAGGAUAUACAAAUAUUAGUGGUGUAGAAGGUUAAUAUAUAU | 158 | 101 |  |  |
| UAUAUAUAGGCAGGAUAUACAUGAAUAUAUAUAAUAUAAUAUGAUGUAACAUGAGGAUCACCCAUGUAGAAGGGCCAAUAUAUA | 32.6 | 64.9 |  |  |
| UAUAUAUAGUAAGGAUAUGUAUAAAUUUUAUAAACAGAAGGUACUGACAUGAGGAUCACCCAUGUUUUAGUGUGGGCAUGUAGA | 96.2 | 147 |  |  |
| UAUAUAUAGUAAGGAUAUGUAUUAAUUUUACAAACAGAAGGUACUGACAUGAGGAUCACCCAUGUUUUAGUGUGGGCAUGUAGA | 59.9 | 72.6 |  |  |
| UAUAUAUAGUAAGGAUAUGUAUUUAUUUUACAAACAGAAGGUACUGACAUGAGGAUCACCCAUGUUUUAGUGUGGGCAUGUAGA | 61.1 | 76.1 |  |  |
| UAUAUAUAGUAAGGAUAUGUAUUUAUUUUAUAAACAGAAGGUACUGACAUGAGGAUCACCCAUGUUUUAGUGUGGGCAUGUAGA | 89.1 | 128 |  |  |
